Measured values reported in paper PMC3085959 (Journal of medicinal chemistry, 2011).
Entries after “also recorded” stand apart in the source; their conditions may differ.

Assays:
[1] = system: cloned human dopamine receptor subtypes, serotonin receptor subtypes, alpha-adrenergic receptors, and opioid receptors; experiment: CNS receptor screening, NIMH PDSP primary binding assays; details: 10 μM
[2] = system: rats; experiment: Rat forced swim test; type: in vivo; details: 10 mg/kg i.p., sub-chronic, 1 h before test, compared to vehicle
Method in brief: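 Male Sprague-Dawley rats (200–225 g), naive, used once, tested in cylinders of 24–25 °C water, 22 cm deep. A 15 min pretest was followed 24 h later by a 5 min test. Dosing was i.p. in 10% β-hydroxypropyl cyclodextrin (2 mL/kg), 15 min after pretest and 1 h before test. Imipramine 15 mg/kg was the reference. Blinded video immobility scoring, one-way ANOVA.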

[3] = target: serotonin transporter (SERT) (Rattus norvegicus, UniProt P31652); experiment: Inhibition of [3H]serotonin uptake by SERT in rat cerebral cortex; type: biochemical
[4] = target: dopamine transporter (DAT) (Rattus norvegicus, UniProt P23977); experiment: Inhibition of [3H]dopamine uptake by DAT in rat striatum; type: biochemical
Chain of dopamine transporter (DAT) (P23977 whole entry): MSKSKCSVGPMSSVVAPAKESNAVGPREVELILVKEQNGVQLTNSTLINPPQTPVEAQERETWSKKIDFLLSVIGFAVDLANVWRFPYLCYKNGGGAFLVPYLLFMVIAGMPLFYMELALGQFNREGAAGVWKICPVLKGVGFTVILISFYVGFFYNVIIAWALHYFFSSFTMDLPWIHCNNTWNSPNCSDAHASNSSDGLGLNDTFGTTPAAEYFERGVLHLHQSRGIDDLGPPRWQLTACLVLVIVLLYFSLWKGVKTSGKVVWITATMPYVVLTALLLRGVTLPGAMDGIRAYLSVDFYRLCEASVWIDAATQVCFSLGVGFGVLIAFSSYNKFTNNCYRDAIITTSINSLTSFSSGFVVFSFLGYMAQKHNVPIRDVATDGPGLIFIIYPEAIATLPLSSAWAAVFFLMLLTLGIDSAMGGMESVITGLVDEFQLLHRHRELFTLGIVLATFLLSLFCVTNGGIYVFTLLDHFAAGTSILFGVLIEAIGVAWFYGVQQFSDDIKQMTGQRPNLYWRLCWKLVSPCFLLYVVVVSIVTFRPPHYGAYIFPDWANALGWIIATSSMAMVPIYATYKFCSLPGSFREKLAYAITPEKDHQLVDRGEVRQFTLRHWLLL

Chain of serotonin transporter (SERT) (P31652 whole entry): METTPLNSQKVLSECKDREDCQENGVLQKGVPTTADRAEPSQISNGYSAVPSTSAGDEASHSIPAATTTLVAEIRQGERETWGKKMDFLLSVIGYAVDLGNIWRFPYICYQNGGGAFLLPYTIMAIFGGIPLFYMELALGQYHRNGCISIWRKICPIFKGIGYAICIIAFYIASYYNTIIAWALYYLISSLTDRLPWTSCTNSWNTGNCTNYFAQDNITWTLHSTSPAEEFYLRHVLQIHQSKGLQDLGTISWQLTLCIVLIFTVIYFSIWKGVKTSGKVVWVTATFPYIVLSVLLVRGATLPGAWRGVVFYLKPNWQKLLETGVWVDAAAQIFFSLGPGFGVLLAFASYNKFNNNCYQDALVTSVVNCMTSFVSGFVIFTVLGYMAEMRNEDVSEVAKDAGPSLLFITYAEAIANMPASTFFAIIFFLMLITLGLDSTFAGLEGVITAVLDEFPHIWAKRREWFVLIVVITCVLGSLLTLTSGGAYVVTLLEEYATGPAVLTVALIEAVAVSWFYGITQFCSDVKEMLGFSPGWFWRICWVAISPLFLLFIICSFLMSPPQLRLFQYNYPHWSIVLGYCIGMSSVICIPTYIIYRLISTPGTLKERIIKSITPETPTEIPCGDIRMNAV

Row | Structure (SMILES) | Inhibition in CNS receptor screening, majority of the receptor target sites [1] | Inhibition in CNS receptor screening, a few other target sites ([1]; only marginally so in some cases) | Effect on duration of immobility in the forced swimming test [2] | Ki [3] | Ki [4]
1 | Oc1cccc(CN[C@H]2CC[C@@H](C(c3ccccc3)c3ccccc3)OC2)c1 [Compound 10f, 3-((((3S,6S)-6-benzhydryltetrahydro-2H-pyran-3-yl)amino)methyl)phenol] | less than 50% | greater than 50% | significant reduction of immobility; also recorded: high efficacy in reducing immobility; also recorded: more efficacious than imipramine |  | 
2 | c1ccc(C(c2ccccc2)[C@@H]2CC[C@H](NCc3cccs3)CO2)cc1 [Compound 10g, (3S,6S)-6-benzhydryl-N-(thiophen-2-ylmethyl)tetrahydro-2H-pyran-3-amine] |  |  |  | 12.9 nM | 15.9 nM
